Laboratory results from ChEMBL document CHEMBL4325893, “Synthesis and antibacterial profiles of targeted triclosan derivatives” (2019).
Converted amounts (≈) assume the structure as drawn.

Key:
Staphylococcus aureus [1] = assay: Antibacterial activity against Staphylococcus aureus ATCC 6538 after 18 hrs; format: functional; details: ATCC 6538, 18 h
Summary of the method: (§1)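 Broth microdilution in Nutrient Broth No. 2; stocks in ethanol diluted to 0.01–128 µg/ml (triclosan) or 0.25–256 µg/ml (glycosides). Overnight 37 °C NB2 cultures diluted 1 in 10^4 in saline and added to the dilutions. Incubation at 37 °C with agitation, OD read every 15 min; MIC is the lowest concentration preventing any OD rise after 18 h.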

Staphylococcus aureus [2] = assay: Antibacterial activity against Staphylococcus aureus ATCC 6538P after 18 hrs; format: functional; summary of the method: as §1
Staphylococcus aureus [3] = assay: Antibacterial activity against Staphylococcus aureus ATCC 9144 after 18 hrs; format: functional; details: ATCC 9144, 18 h; summary of the method: as §1
Staphylococcus aureus [4] = assay: Antibacterial activity against Staphylococcus aureus ATCC 25923 after 18 hrs; format: functional; details: ATCC 25923, 18 h; summary of the method: as §1
Staphylococcus aureus [5] = assay: Antibacterial activity against Staphylococcus aureus ATCC 29213 after 18 hrs; format: functional; details: ATCC 29213, 18 h; summary of the method: as §1
Staphylococcus aureus [6] = assay: Antibacterial activity against Staphylococcus aureus NCTC 13758 after 18 hrs; format: functional; details: NCTC 13758, 18 h; summary of the method: as §1
Staphylococcus aureus [7] = assay: Antibacterial activity against Staphylococcus aureus OCC 104 after 18 hrs; format: functional; details: OCC 104, 18 h; summary of the method: as §1
Staphylococcus aureus [8] = assay: Antibacterial activity against Staphylococcus aureus OCC 106 after 18 hrs; format: functional; details: OCC 106, 18 h; summary of the method: as §1
[9] = tested on: Staphylococcus epidermidis; assay: Antibacterial activity against Staphylococcus epidermidis 155 after 18 hrs; format: functional; details: Staphylococcus epidermidis, 155, 18 h; summary of the method: as §1
[10] = tested on: Staphylococcus epidermidis; assay: Antibacterial activity against Staphylococcus epidermidis ATCC 12228 after 18 hrs; format: functional; details: ATCC 12228, 18 h; summary of the method: as §1
[11] = tested on: Staphylococcus epidermidis; assay: Antibacterial activity against Staphylococcus epidermidis ATCC 14990 after 18 hrs; format: functional; details: ATCC 14990, 18 h; summary of the method: as §1
[12] = tested on: Staphylococcus haemolyticus; assay: Antibacterial activity against Staphylococcus haemolyticus OCC 2223 after 18 hrs; format: functional; details: OCC 2223, 18 h
Summary of the method: (§2)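 Broth microdilution in Nutrient Broth No. 2. Ethanol stocks were diluted in broth to 0.01–128 µg/ml for triclosan and 0.25–256 µg/ml for glycosides. Overnight 37°C NB2 cultures were diluted 1 in 10^4 in saline and added to the wells. Plates were incubated at 37°C with OD read every 15 min after agitation. MIC was the lowest concentration giving no OD increase at 18 h.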

[13] = tested on: Staphylococcus saprophyticus; assay: Antibacterial activity against Staphylococcus saprophyticus ATCC 15305 after 18 hrs; format: functional; details: ATCC 15305, 18 h; summary of the method: as §2
Streptococcus agalactiae = assay: Antibacterial activity against Streptococcus agalactiae OCC 182 after 18 hrs; format: functional; details: OCC 182, 18 h; summary of the method: as §2
Streptococcus pneumoniae [14] = assay: Antibacterial activity against Streptococcus pneumoniae 6305 after 18 hrs; format: functional; details: Streptococcus pneumoniae, 6305, 18 h; summary of the method: as §2
Streptococcus pneumoniae [15] = assay: Antibacterial activity against Streptococcus pneumoniae ATCC 49619 after 18 hrs; format: functional; details: ATCC 49619, 18 h; summary of the method: as §2
Streptococcus pyogenes = assay: Antibacterial activity against Streptococcus pyogenes ATCC 19615 after 18 hrs; format: functional; details: ATCC 19615, 18 h; summary of the method: as §2
Streptococcus viridans = assay: Antibacterial activity against Streptococcus viridans OCC 234 after 18 hrs; format: functional; details: OCC 234, 18 h; summary of the method: as §2
[16] = tested on: Salmonella enterica subsp. enterica serovar Abony; assay: Antibacterial activity against Salmonella enterica subspecies enterica serotype Abony NCTC 6017 after 18 hrs; format: functional; details: NCTC 6017, 18 h; summary of the method: as §1
[17] = Antibacterial activity against Salmonella enterica subspecies enterica serotype Arizonae OCC 706 after 18 hrs; format: functional, Salmonella enterica subsp. enterica serovar Arizonae; details: OCC 706, 18 h; summary of the method: as §1
[18] = Antibacterial activity against Salmonella enterica subspecies enterica serotype Dublin OCC 627 after 18 hrs; format: functional, Salmonella enterica subsp. enterica serovar Dublin; details: OCC 627, 18 h; summary of the method: as §1
Salmonella enteritidis = assay: Antibacterial activity against Salmonella enterica subspecies enterica serotype Enteritidis 13076 after 18 hrs; format: functional, Salmonella enterica subsp. enterica serovar Enteritidis; details: Salmonella enterica, 13076, 18 h; summary of the method: as §1
[19] = Antibacterial activity against Salmonella enterica subspecies enterica serotype Indiana OCC 597 after 18 hrs; format: functional, Salmonella enterica subsp. enterica serovar Indiana; details: OCC 597, 18 h; summary of the method: as §1
[20] = Antibacterial activity against Salmonella enterica subspecies enterica serotype Infantis OCC 2133 after 18 hrs; format: functional, Salmonella enterica subsp. enterica serovar Infantis; details: OCC 2133, 18 h; summary of the method: as §1
[21] = Antibacterial activity against Salmonella enterica subspecies enterica serotype Nottingham NCTC 7832 after 18 hrs; format: functional, Salmonella enterica subsp. enterica serovar Nottingham; details: NCTC 7832, 18 h; summary of the method: as §1
[22] = Antibacterial activity against Salmonella enterica subspecies enterica serotype Poona NCTC 4840 after 18 hrs; format: functional, Salmonella enterica subsp. enterica serovar Poona; details: NCTC 4840, 18 h; summary of the method: as §1
[23] = Antibacterial activity against Salmonella enterica subspecies enterica serotype Pullorum OCC 273 after 18 hrs; format: functional, Salmonella enterica subsp. enterica serovar Pullorum; details: OCC 273, 18 h; summary of the method: as §1
Salmonella typhimurium = assay: Antibacterial activity against Salmonella enterica subspecies enterica serotype typhimurium ATCC 14028 after 18 hrs; format: functional, Salmonella enterica subsp. enterica serovar Typhimurium; details: ATCC 14028, 18 h; summary of the method: as §1
[24] = Antibacterial activity against Salmonella enterica subspecies enterica serotype Virchow NCTC 5742 after 18 hrs; format: functional, Salmonella enterica subsp. enterica serovar Virchow; details: NCTC 5742, 18 h; summary of the method: as §1

`OC[C@H]1O[C@H](Oc2cc(Cl)ccc2Oc2ccc(Cl)cc2Cl)[C@H](O)[C@@H](O)[C@@H]1O` gave an MIC (Staphylococcus aureus [1]) of 1 µg/mL (≈ 2.21 µM), an MIC (Staphylococcus aureus [2]) of 1 µg/mL (≈ 2.21 µM) and an MIC (Staphylococcus aureus [3]) of 1 µg/mL (≈ 2.21 µM). It also gave an MIC (Staphylococcus aureus [4]) of 1 µg/mL (≈ 2.21 µM), an MIC (Staphylococcus aureus [5]) of 1 µg/mL (≈ 2.21 µM) and an MIC (Staphylococcus aureus [6]) of 1 µg/mL (≈ 2.21 µM). The MIC (Staphylococcus aureus [7]) was 1 µg/mL (≈ 2.21 µM), the MIC (Staphylococcus aureus [8]) was 1 µg/mL (≈ 2.21 µM) and the MIC [9] was 1 µg/mL (≈ 2.21 µM). The MIC [10] was 1 µg/mL (≈ 2.21 µM), the MIC [11] was 1 µg/mL (≈ 2.21 µM) and the MIC [12] was 1 µg/mL (≈ 2.21 µM). The MIC [13] was 4 µg/mL (≈ 8.86 µM), the MIC (Streptococcus agalactiae) was 128 µg/mL (≈ 283 µM) and the MIC (Streptococcus pneumoniae [14]) was 32 µg/mL (≈ 70.8 µM). It also gave an MIC (Streptococcus pneumoniae [15]) of 32 µg/mL (≈ 70.8 µM), an MIC (Streptococcus pyogenes) of 32 µg/mL (≈ 70.8 µM) and an MIC (Streptococcus viridans) of 128 µg/mL (≈ 283 µM). The MIC [16] was 2 to 8 µg/mL (≈ 4.43 to 17.7 µM), the MIC [17] was 2 to 8 µg/mL (≈ 4.43 to 17.7 µM) and the MIC [18] was 2 to 8 µg/mL (≈ 4.43 to 17.7 µM). It also gave an MIC (Salmonella enteritidis) of 2 to 8 µg/mL (≈ 4.43 to 17.7 µM), an MIC [19] of 2 to 8 µg/mL (≈ 4.43 to 17.7 µM) and an MIC [20] of 2 to 8 µg/mL (≈ 4.43 to 17.7 µM). The MIC [21] was 2 to 8 µg/mL (≈ 4.43 to 17.7 µM), the MIC [22] was 2 to 8 µg/mL (≈ 4.43 to 17.7 µM) and the MIC [23] was 2 to 8 µg/mL (≈ 4.43 to 17.7 µM). For the same compound, the MIC (Salmonella typhimurium) was 2 to 8 µg/mL (≈ 4.43 to 17.7 µM) and the MIC [24] was 2 to 8 µg/mL (≈ 4.43 to 17.7 µM).
